From PubChem BioAssay
Activity calls are given as the source filed them.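 The calls were made as follows, unless noted: active = NADPH fluorescence slope more negative than the mean of all samples by about 3 SD, 99.7% confidence; inactive = the rest.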

Legend:
[1] = inhibitors of TNFa-induced NFkB p65 translocation, primary screen, imaging, HUVEC, MLSMR starter and 10KST1 sets (AID 438;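 active = inhibition above 20% together with a positive visual image hit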;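 also: compound added about 3h40 before a 20 min TNFalpha stimulation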;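 as to inhibition: signal is the nuclear over cytoplasmic p65 intensity ratio per well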); settings: HUVEC TNFa-induced p65 nuclear translocation; cell count: measured here: nuclei count (cytotoxicity indicator), at 2.08 µM; inhibition: at 2 µM, stronger effect = higher value, 0% TNFa-plus-vehicle, 100% no-TNFa wells
[2] = inhibitors of E-selectin induction by TNFa, primary screen, imaging, HUVEC, immunofluorescence, MLSMR starter and 10KST1 sets (AID 487;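 active = visually confirmed hit in the image check and inhibition above 20%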;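 as to inhibition: signal is fraction of cell area covered by stained E-selectin grains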;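 as to nuclei count: 100% = median nuclei count of all wells on the same plate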); settings: HUVEC TNFalpha-induced E-selectin immunofluorescence imaging, at 2 µM; inhibition: stronger effect = higher value; nuclei count: measured here: cell number, toxicity
[3] = DUSP6 inhibitors restoring Erk phosphorylation by chemical complementation, primary imaging in DUSP6-transfected HeLa (AID 609;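 active = compounds giving at least 50% inhibition in the cell-based MKP-3 phosphatase rescue imaging test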;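 as to inhibition: phospho-Erk level distribution per well compared with pooled transfected vehicle control wells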); settings: HeLa MKP-3 transfected, phospho-Erk imaging KS statistic, at 10 µM, cells stimulated with TPA for 15 min
[4] = biological target: Dual specificity protein phosphatase 6 (Homo sapiens) (UniProt Q16828); experiment: as above; settings: HeLa MKP-3 transfected, phospho-Erk imaging KS statistic; at 10 µM; stronger effect = higher value; cells stimulated with TPA for 15 min
[5] = biological target: Voltage-gated potassium channel subunit beta-2 (Rattus norvegicus) (UniProt P62483); experiment: KvBeta enzyme negative modulators, primary screen, biochemical, NADPH fluorescence (AID 622;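 active = fluorescence slope higher than the sample average by over 3 SD, cut at about -0.22 in these data, passing the limit was not always enough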;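 also: slope of raw intensity against log time taken from 70 to 1610 s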); settings: recombinant KvBeta, 4-cyanobenzaldehyde reduction, at 10 µM, stronger effect = higher value
[6] = biological target: Voltage-gated potassium channel subunit beta-2 (Rattus norvegicus) (UniProt P62483); experiment: KvBeta positive modulators, primary screen, biochemical, NADPH fluorescence (AID 623); settings: Recombinant KvBeta, NADPH fluorescence decrease slope, 10 min; at 10 µM; stronger effect = lower value;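 also: fluorescence intensity change per second fitted from 20 to 320 s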
[7] = biological target: Alpha-2C adrenergic receptor (Homo sapiens) (UniProt P18825); experiment: modulators of alpha2C/GIRK thallium flux, primary screen, cell-based, HEK293 alpha2C/GIRK1/2 (AID 624;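 active = fluorescence slope after compound addition differing from the mean of all screened samples at 99.7% confidence, in either direction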;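 also: slope of fluorescence ratio to pre-addition baseline per second over 15 to 24 s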); settings: thallium flux BTC fluorescence, at 10 µM, actives lie on both sides
[8] = inhibitors of larval lipid processing in zebrafish, primary screen, whole organism, PED6 fluorescence, gall bladder and intestine (AID 686;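 active = a full or partial loss of lipid-probe fluorescence in the fish gall bladder, intestine or both, judged by eye; inactive = no fluorescence loss, or compound toxic to the fish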;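 also: larvae 5 to 7 days old with five fish per well; signal comes from phospholipase A2 cleavage of quenched PED6 carried via bile; overnight exposure to compound and PED6 before scoring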); settings: Zebrafish larvae PED6 lipid processing, fluorescence scoring; screened at 20 µM (by protocol)
Procedure, shortened: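 Test system – live zebrafish larvae aged 5-7 days, whole organism · Buffer or medium – E3 fish medium · Reagent – quenched phospholipase substrate PED6, 100 nM final, ingested by larvae · Doses – 20 µM single dose · Incubation – overnight compound and PED6 incubation · Technique – visual fluorescence microscopy scoring of gall bladder, gut · Read-out basis – visual per-well fluorescence inhibition score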

[9] = inhibitors of Chlamydomonas gravitaxis, primary screen, whole organism, Chlamydomonas reinhardtii, WT vs cilia-less mutant, absorbance, 96-well (AID 463189;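 active = inhibition at or above 50% relative to wild type and mutant plate controls; inactive = inhibition below 50%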;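 also: 0% = wild type cc124 cells in DMSO and 100% = ciliumless bld1 mutant cells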); settings: OD600 absorbance, 2 days, at 10 µM, stronger effect = higher value
[10] = measured here: cell density z-score
[11] = measured here: nuclear c-Myc green intensity z-score
[12] = measured here: nuclear pErk red intensity z-score, stronger effect = higher value

Chain of Alpha-2C adrenergic receptor (Homo sapiens) (P18825 whole entry, looked up): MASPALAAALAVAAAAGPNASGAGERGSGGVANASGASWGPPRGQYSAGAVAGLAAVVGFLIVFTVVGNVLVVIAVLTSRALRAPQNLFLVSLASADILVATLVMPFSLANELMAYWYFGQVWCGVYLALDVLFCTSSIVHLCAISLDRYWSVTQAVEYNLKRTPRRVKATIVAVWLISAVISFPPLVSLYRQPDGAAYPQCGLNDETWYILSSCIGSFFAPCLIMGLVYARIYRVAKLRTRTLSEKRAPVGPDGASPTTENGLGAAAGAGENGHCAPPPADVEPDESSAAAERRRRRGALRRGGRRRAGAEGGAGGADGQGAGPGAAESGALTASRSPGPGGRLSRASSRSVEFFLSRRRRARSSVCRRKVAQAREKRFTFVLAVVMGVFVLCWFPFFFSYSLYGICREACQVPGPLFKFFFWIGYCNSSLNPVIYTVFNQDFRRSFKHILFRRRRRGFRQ
Chain of Dual specificity protein phosphatase 6 (Homo sapiens) (Q16828 whole entry, looked up): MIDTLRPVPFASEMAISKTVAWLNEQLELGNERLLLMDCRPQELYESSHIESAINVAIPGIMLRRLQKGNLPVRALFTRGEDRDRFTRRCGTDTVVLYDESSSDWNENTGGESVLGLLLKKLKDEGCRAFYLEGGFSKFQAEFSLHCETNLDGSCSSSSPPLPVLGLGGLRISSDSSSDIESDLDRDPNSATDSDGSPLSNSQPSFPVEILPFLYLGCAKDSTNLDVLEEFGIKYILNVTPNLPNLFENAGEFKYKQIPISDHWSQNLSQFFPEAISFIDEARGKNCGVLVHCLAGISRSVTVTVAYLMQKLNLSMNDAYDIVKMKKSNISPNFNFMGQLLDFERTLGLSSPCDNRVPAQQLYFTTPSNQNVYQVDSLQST
Chain of Voltage-gated potassium channel subunit beta-2 (Rattus norvegicus) (P62483 whole entry, looked up): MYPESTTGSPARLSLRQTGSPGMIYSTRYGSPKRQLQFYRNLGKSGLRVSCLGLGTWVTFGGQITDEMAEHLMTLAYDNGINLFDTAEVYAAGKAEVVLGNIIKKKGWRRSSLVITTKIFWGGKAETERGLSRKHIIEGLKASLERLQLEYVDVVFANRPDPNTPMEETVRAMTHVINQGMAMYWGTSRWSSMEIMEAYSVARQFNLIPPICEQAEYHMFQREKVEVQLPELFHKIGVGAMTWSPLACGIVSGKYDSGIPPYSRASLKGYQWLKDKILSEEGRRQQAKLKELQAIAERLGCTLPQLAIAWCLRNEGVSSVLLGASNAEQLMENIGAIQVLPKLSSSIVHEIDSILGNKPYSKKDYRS

Structure (SMILES) | cell count [1] | inhibition [1] | inhibition [2] | nuclei count [2] | z-score [3, 10] | z-score [3, 11] | z-score [3, 12] | inhibition [4] | fluorescence slope [5] | NADPH fluorescence slope [6] | slope [7] | outcome [8] | inhibition [9]
COC(=O)c1ccccc1N1C(=O)[C@@H]2C(c3ccc(Br)cc3)=NO[C@@H]2C1=O | 269 | -12.6% (inactive) | 0.3% (inactive) | 89.9% | -0.914 | 2.06 | -1.22 | 1.75% (inactive) | -0.458 (inactive) | -7.9e-05 (inactive) | 0.00516 (inactive) | inactive | -19.6% (inactive)
COc1ccc(-c2nnc3sc(COc4ccccc4)nn23)cc1 | 645 | -8.4% (inactive) | -95.8% (inactive) | 154% | -0.369 | -0.469 | -1.07 | 4.72% (inactive) | -0.445 (inactive) | -0.000151 (inactive) | 0.00767 (inactive) | inactive | 150% (active)
CCCCOC(=O)CSC1=C(C#N)C(c2ccccc2OC)C(C#N)C(=O)N1 (stereo not given) | 504 | -3% (inactive) | -46% (inactive) | 116% | -0.706 | 0.338 | 1.09 | 9.39% (inactive) | -0.481 (inactive) | -0.000165 (inactive) | 0.00464 (inactive) | inactive | -21.1% (inactive)
C=CCn1c(SCc2c(F)c(F)c(F)c(F)c2F)nc(O)cc1=O | 615 | -1.1% (inactive) | -11.1% (inactive) | 149% | 1.68 | -0.511 | 0.131 | 7.83% (inactive) | -0.502 (inactive) | -0.00012 (inactive) | 0.00491 (inactive) | inactive | 8.12% (inactive)
CCCC1C2C(=O)N(c3ccccc3OC)C(=O)C2ON1c1ccccc1 (stereo not given) | 329 | -20.4% (inactive) | -107% (inactive) | 93.8% | 1.11 | 1.02 | 0.149 | 11.3% (inactive) | -0.536 (inactive) | -2.6e-05 (inactive) | 0.00508 (inactive) | inactive | 32.4% (inactive)
CC(C)(C)NCC(=O)c1c[nH]c2ccccc12 | 535 | -1.7% (inactive) | -49.5% (inactive) | 146% | -0.736 | 1.42 | -0.666 | -1.75% (inactive) | -0.35 (inactive) | 5.2e-06 (inactive) | 0.00435 (inactive) | inactive | -1.18% (inactive)
CCCc1nnc(NC(=O)c2c(O)c3c([nH]c2=O)CCCC3)s1 | 312 | -15.5% (inactive) | -42.9% (inactive) | 134% | -0.253 | -0.454 | -0.547 | 17.5% (inactive) | -0.423 (inactive) | -3.6e-05 (inactive) | 0.00662 (inactive) | inactive | 14% (inactive)
CSc1nc(Oc2ccc(=O)[nH]n2)nc(N(C)C)n1 | 619 | -0.7% (inactive) | -20.1% (inactive) | 148% | -0.384 | -0.165 | 1.66 | -2.69% (inactive) | -0.314 (inactive) | 2.2e-06 (inactive) | 0.00466 (inactive) | inactive | 9.17% (inactive)
Cn1cc(Br)cc2nc(C(F)(F)F)nc1-2 | 534 | -11.2% (inactive) | -143% (inactive) | 133% | 0.955 | -1.14 | -0.53 | 29.7% (inactive) | -0.532 (inactive) | -2.5e-05 (inactive) | 0.00656 (inactive) | inactive | 20% (inactive)
C/C(=N\O)C1(C)N(O)C(C)(C)C(c2ccco2)=[N+]1[O-] (stereo not given) | 428 | -2.8% (inactive) | -112% (inactive) | 131% | 0.73 | -1.17 | -0.0605 | 13.2% (inactive) | -0.486 (inactive) | -3.2e-05 (inactive) | 0.00518 (inactive) | inactive | 14.5% (inactive)
COc1ccc(/C(O)=C2\C(=O)C(=O)N(CCN3CCOCC3)C2c2ccccc2OC)cc1 (stereo not given) | 562 | -10.5% (inactive) | -38.1% (inactive) | 164% | 1.03 | -1.74 | 0.476 | -7.86% (inactive) | -0.486 (inactive) | -2.2e-05 (inactive) | 0.00695 (inactive) | inactive | -2.72% (inactive)
Cn1c(=O)c2c(nc(SCCN3CCCCC3)n2Cc2ccc(Cl)cc2)n(C)c1=O | 498 | -3.7% (inactive) | -203% (inactive) | 140% | 0.51 | -0.662 | -1.54 | 21% (inactive) | -0.526 (inactive) | -1.5e-05 (inactive) | 0.00528 (inactive) | inactive | 104% (active)
CCN(CC)CCNc1nc(-c2ccco2)c2c(c1C#N)CC(C)(C)OC2 | 580 | -4.5% (inactive) | 12.3% (inactive) | 110% | 0.832 | 0.195 | 0.416 | 9.82% (inactive) | -0.379 (inactive) | 1.9e-06 (inactive) | 0.00425 (inactive) | inactive | 47.8% (inactive)
O=C(c1ccc(F)cc1)N1CCC(N2CCCCCC2)CC1 | 392 | -0.5% (inactive) | -100% (inactive) | 138% | -0.0132 | 0.516 | -0.618 | 15.1% (inactive) | -0.395 (inactive) | -7.7e-06 (inactive) | 0.00694 (inactive) | inactive | 43.9% (inactive)
COC(=O)c1ccn(C(=O)c2ccc(Cl)cc2)n1 | 646 | -1.4% (inactive) | -13.4% (inactive) | 147% | 1.7 | -0.283 | 1.25 | -2.91% (inactive) | -0.519 (inactive) | -4e-05 (inactive) | 0.00635 (inactive) | inactive | 6.37% (inactive)
O=C(CC(c1ccccc1)c1ccco1)N1CCOCC1 (stereo not given) | 294 | -28.3% (inactive) | -96.2% (inactive) | 84.1% | -0.599 | 0.143 | -0.229 | 14% (inactive) | -0.429 (inactive) | -4.9e-05 (inactive) | 0.00649 (inactive) | inactive | -5.11% (inactive)
O=C(CCC1CCCC1)N1CCC(N2CCN(c3ccccc3)CC2)CC1 | 411 | -9.4% (inactive) | -188% (inactive) | 140% | 0.947 | 0.889 | -0.837 | 9.39% (inactive) | -0.446 (inactive) | 4.6e-06 (inactive) | 0.00549 (inactive) | inactive | 62.1% (active)
CC(C(=O)N1CCOCC1)N1C(=O)c2ccccc2C1=O (stereo not given) | 306 | -3% (inactive) | -45.1% (inactive) | 96% | 1.24 | -0.122 | -1.67 | -8.76% (inactive) | -0.419 (inactive) | 2.4e-06 (inactive) | 0.0049 (inactive) | inactive | 15.3% (inactive)
CCC1(C)Cc2c(sc3c2c(=O)n(C)c2nnc(SCc4ccccc4)n32)CO1 (stereo not given) | 584 | 1.3% (inactive) | -171% (inactive) | 156% | -0.0769 | -0.7 | -1.21 | 3.56% (inactive) | -0.286 (inactive) | -6.4e-06 (inactive) | 0.00603 (inactive) | inactive | 16.4% (inactive)
COc1ccc2c(c1OC)C(=O)N1c3ccccc3C(=O)N(c3ccc(F)cc3)C21 (stereo not given) | 409 | -15.5% (inactive) | -44.4% (inactive) | 103% | -0.0624 | -0.142 | 0.819 | -1.12% (inactive) | -0.305 (inactive) | -2.1e-05 (inactive) | 0.00563 (inactive) | inactive | 6.22% (inactive)
Cn1c(OCc2cccnc2)nc2c1c(=O)n(Cc1ccc(Cl)cc1)c(=O)n2C | 653 | -7.1% (inactive) | 6.1% (inactive) | 156% | -0.404 | 0.0478 | 1.27 | 2.46% (inactive) | -0.505 (inactive) | -9.6e-05 (inactive) | 0.00416 (inactive) | inactive | 66.4% (active)
CCOC(=O)COc1ccc(Oc2nc(C)cc(OC)n2)nn1 | 443 | -4.6% (inactive) | -136% (inactive) | 152% | 0.693 | -0.0792 | 0.257 | 0.671% (inactive) | -0.417 (inactive) | -8.4e-05 (inactive) | 0.00639 (inactive) | inactive | 9.9% (inactive)
COc1ccc(CN2CCC(=O)NC2=O)cc1 | 670 | -14.7% (inactive) | -450% (inactive) | 162% | 0.756 | -1.36 | 0.0301 | 9.39% (inactive) | -0.502 (inactive) | -3.7e-05 (inactive) | 0.00539 (inactive) | inactive | 2.33% (inactive)
Cc1nc2c(c(=O)n1CC1CCCO1)c1nc3ccccc3nc1n2CCC(C)C (stereo not given) | 327 | -4.1% (inactive) | -30.1% (inactive) | 177% | 1.21 | -0.55 | 1.04 | -0.584% (inactive) | -0.381 (inactive) | -0.000104 (inactive) | 0.00821 (inactive) | inactive | 24.8% (inactive)
O=C(NC1(C(F)(F)F)C(=O)Nc2c1c(=O)[nH]c(=O)n2-c1ccccc1)c1cccnc1 (stereo not given) | 471 | 1.9% (inactive) | -47.1% (inactive) | 106% | -0.151 | -1.59 | 0.837 | 3.5% (inactive) | -0.52 (inactive) | -2.5e-05 (inactive) | 0.00618 (inactive) | inactive | 32% (inactive)
